Broadly, the inhibition is the share of the control response that was lost under treatment. As usually defined, the IC50 is the concentration at which inhibition is half-maximal.

Consider 3 molecules from ChEMBL document CHEMBL4145675, “2-Phenylquinoline S. aureus NorA Efflux Pump Inhibitors: Evaluation of the Importance of Methoxy Group Introduction” (J Med Chem, 2018).

Structures are written as SMILES. Converted amounts (≈) assume the structure as drawn. The source made the active and inactive calls. The calls are words filed in the database; no cut-off is given here.

The target of the first data set is T1, Quinolone resistance protein NorA (Staphylococcus aureus) (UniProt P0A0J7).
T1 sequence (whole entry): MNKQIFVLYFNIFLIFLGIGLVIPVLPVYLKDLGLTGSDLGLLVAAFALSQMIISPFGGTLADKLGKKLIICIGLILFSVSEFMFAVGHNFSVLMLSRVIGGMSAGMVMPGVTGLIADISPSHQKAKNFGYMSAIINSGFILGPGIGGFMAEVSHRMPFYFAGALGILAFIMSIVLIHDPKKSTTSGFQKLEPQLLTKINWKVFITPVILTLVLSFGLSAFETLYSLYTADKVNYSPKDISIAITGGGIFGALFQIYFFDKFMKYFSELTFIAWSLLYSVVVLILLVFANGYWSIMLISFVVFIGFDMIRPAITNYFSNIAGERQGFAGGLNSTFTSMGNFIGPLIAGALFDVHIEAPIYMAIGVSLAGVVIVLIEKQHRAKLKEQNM
Nature of the data set: Inhibition of NorA in Staphylococcus aureus SA-1199B expressing GrlA A116E mutant assessed as reduction in EtBr efflux at 50 uM incubated for 5 mins by fluorescence based assay.
Details: not given
Summed up:
(§1)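 Cells were grown overnight in cation-supplemented Mueller-Hinton broth at 35 °C and subcultured to OD600 0.7–0.8. They were loaded at OD600 0.8 with 25 µM EtBr plus 100 µM CCCP (final) for 20 min at room temperature. Cells were then resuspended in fresh broth with or without compound, 50 µM for the single-point screen or a concentration series for IC50. Fluorescence (ex 485/em 645 nm) was read for 5 min. Inhibition was calculated from the fluorescence decrease versus untreated cells. Biological triplicate, each run twice.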
As for `CCCOc1ccc(-c2cc(OCCN3CCc4cc(OC)c(OC)cc4C3)c3ccc(OC)cc3n2)cc1`, the inhibition is 91%.

`CCCOc1ccc(-c2cc(OCCN3CCc4cc(OC)c(OC)cc4C3)c3cc(OC)cc(OC)c3n2)cc1`: the inhibition stood at 86.7%.

Take `CCCOc1ccc(-c2cc(OCCN3CCc4cc(OC)c(OC)cc4C3)c3c(OC)cc(OC)cc3n2)cc1`: the inhibition is 86.5%.

Another data set has as its target Quinolone resistance protein NorA (Staphylococcus aureus, UniProt P0A0J7, A116E). Nature of the data set: Inhibition of NorA in Staphylococcus aureus SA-1199B expressing GrlA A116E mutant assessed as reduction in EtBr efflux incubated for 5 mins by fluorescence based assay.
Details: not given
Summed up: as §1
Consider `CCCOc1ccc(-c2cc(OCCN3CCc4cc(OC)c(OC)cc4C3)c3ccc(OC)cc3n2)cc1`, for which the 50% inhibitory concentration (IC50) amounted to 4.7 µM.

For the molecule `CCCOc1ccc(-c2cc(OCCN3CCc4cc(OC)c(OC)cc4C3)c3cc(OC)cc(OC)c3n2)cc1`, the IC50 was found to be 3.8 µM.

With `CCCOc1ccc(-c2cc(OCCN3CCc4cc(OC)c(OC)cc4C3)c3c(OC)cc(OC)cc3n2)cc1`, the IC50 worked out at 1.6 µM.

A further data set deals with Staphylococcus aureus. The experiment in a line: Antimicrobial activity against Staphylococcus aureus SA-1199B expressing wild type norA and co-expressing GrlA A116E mutant by microdilution method. The data set is classed as organism-based. To be noted: in vivo. In a few lines: (§2)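 CLSI broth microdilution MIC of the compound alone. Strains: SA-K1902 (norA deleted), SA-K2378 (SA-K1902 carrying norA plus its promoter on multicopy plasmid pCU1), SA-1199B (norA overexpressing, GrlA A116E).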
On the technique in general: In broth dilution the organism is exposed to a series of concentrations in liquid medium.
Molecule `CCCOc1ccc(-c2cc(OCCN3CCc4cc(OC)c(OC)cc4C3)c3ccc(OC)cc3n2)cc1` registered an MIC above 189 µM.

`CCCOc1ccc(-c2cc(OCCN3CCc4cc(OC)c(OC)cc4C3)c3cc(OC)cc(OC)c3n2)cc1` returned an MIC of 45 µM (≈ 25.1 µg/mL).

For `CCCOc1ccc(-c2cc(OCCN3CCc4cc(OC)c(OC)cc4C3)c3c(OC)cc(OC)cc3n2)cc1`, the MIC stood at 179 µM (≈ 100 µg/mL).

The next data set concerns the target T1, Quinolone resistance protein NorA (Staphylococcus aureus). Nature of the data set: Inhibition of NorA in Staphylococcus aureus SA-1199B expressing GrlA A116E mutant assessed as minimal potentiating drug concentration causing 8 fold reduction in ciprofloxacin MIC by microdilution method based Checkerboard assay.
Details: not given
`CCCOc1ccc(-c2cc(OCCN3CCc4cc(OC)c(OC)cc4C3)c3ccc(OC)cc3n2)cc1`: the Activity is 3.13 µg/mL.

As for `CCCOc1ccc(-c2cc(OCCN3CCc4cc(OC)c(OC)cc4C3)c3cc(OC)cc(OC)c3n2)cc1`, the Activity was determined as 3.13 µg/mL.

Turning to `CCCOc1ccc(-c2cc(OCCN3CCc4cc(OC)c(OC)cc4C3)c3c(OC)cc(OC)cc3n2)cc1`, the Activity is below 100 µg/mL.

The test system of the next data set is Staphylococcus aureus. Nature of the data set: Synergistic potentiation of ciprofloxacin-induced antimicrobial activity against wild type Staphylococcus aureus ATCC 25923 at 0.78 to 100 ug/ml by microdilution method based Checkerboard assay. It is filed as functional, organism-based.
Details: not given
As for `CCCOc1ccc(-c2cc(OCCN3CCc4cc(OC)c(OC)cc4C3)c3ccc(OC)cc3n2)cc1`, the “synergistic potentiation of ciprofloxacin activity” value (shortened to “synergistic potentiation”) was “Active”.

Turning to `CCCOc1ccc(-c2cc(OCCN3CCc4cc(OC)c(OC)cc4C3)c3cc(OC)cc(OC)c3n2)cc1`, the “synergistic potentiation” value was “Active”.

In the case of `CCCOc1ccc(-c2cc(OCCN3CCc4cc(OC)c(OC)cc4C3)c3c(OC)cc(OC)cc3n2)cc1`, the “synergistic potentiation” value is “Active”.

A further data set relates to Staphylococcus aureus. The experiment in a line: Synergistic potentiation of ciprofloxacin-induced antimicrobial activity against Staphylococcus aureus SA-1199 at 0.78 to 100 ug/ml by microdilution method based Checkerboard assay. It is filed as functional, organism-based.
Details: not given
In the case of `CCCOc1ccc(-c2cc(OCCN3CCc4cc(OC)c(OC)cc4C3)c3ccc(OC)cc3n2)cc1`, the inhibition entry is “Active”.

Consider `CCCOc1ccc(-c2cc(OCCN3CCc4cc(OC)c(OC)cc4C3)c3cc(OC)cc(OC)c3n2)cc1`, for which the inhibition entry was “Active”.

For the molecule `CCCOc1ccc(-c2cc(OCCN3CCc4cc(OC)c(OC)cc4C3)c3c(OC)cc(OC)cc3n2)cc1`, the inhibition result is “Active”.

Another data set concerns the target T1, Quinolone resistance protein NorA (Staphylococcus aureus). Nature of the data set: Inhibition of NorA in Staphylococcus aureus SA-1199B expressing GrlA A116E mutant assessed as synergistic potentiation of ciprofloxacin-induced antimicrobial activity at 0.78 to 100 ug/ml by microdilution method based Checkerboard assay.
Details: not given
Consider `CCCOc1ccc(-c2cc(OCCN3CCc4cc(OC)c(OC)cc4C3)c3ccc(OC)cc3n2)cc1`, for which the inhibition result was “Active”.

Take `CCCOc1ccc(-c2cc(OCCN3CCc4cc(OC)c(OC)cc4C3)c3cc(OC)cc(OC)c3n2)cc1`: the inhibition result is “Active”.

As for `CCCOc1ccc(-c2cc(OCCN3CCc4cc(OC)c(OC)cc4C3)c3c(OC)cc(OC)cc3n2)cc1`, the inhibition result is “Active”.

The next data set has the same target. The experiment in a line: Inhibition of NorA in Staphylococcus aureus SA-1199B expressing GrlA A116E mutant assessed as synergistic potentiation of ciprofloxacin-induced antimicrobial activity at 0.78 ug/ml by microdilution method based Checkerboard assay.
Details: not given
Take `CCCOc1ccc(-c2cc(OCCN3CCc4cc(OC)c(OC)cc4C3)c3ccc(OC)cc3n2)cc1`: the inhibition entry was “Active”.

Consider `CCCOc1ccc(-c2cc(OCCN3CCc4cc(OC)c(OC)cc4C3)c3cc(OC)cc(OC)c3n2)cc1`, for which the inhibition entry is “Active”.

Regarding `CCCOc1ccc(-c2cc(OCCN3CCc4cc(OC)c(OC)cc4C3)c3c(OC)cc(OC)cc3n2)cc1`, the inhibition result was “Active”.

A further data set has the same target. The experiment in a line: Inhibition of NorA in Staphylococcus aureus SA-K2378 assessed as synergistic potentiation of ciprofloxacin-induced antimicrobial activity at 0.78 to 100 ug/ml by microdilution method based Checkerboard assay.
Details: not given
Regarding `CCCOc1ccc(-c2cc(OCCN3CCc4cc(OC)c(OC)cc4C3)c3cc(OC)cc(OC)c3n2)cc1`, the inhibition entry is “Active”.

For the molecule `CCCOc1ccc(-c2cc(OCCN3CCc4cc(OC)c(OC)cc4C3)c3c(OC)cc(OC)cc3n2)cc1`, the inhibition result was “Active”.

In the next data set the test system is Staphylococcus aureus. The experiment in a line: Synergistic potentiation of ciprofloxacin-induced antimicrobial activity against norA deleted Staphylococcus aureus SA-K1902 at 0.78 to 100 ug/ml by microdilution method based Checkerboard assay. It is filed as functional, organism-based.
Details: not given
`CCCOc1ccc(-c2cc(OCCN3CCc4cc(OC)c(OC)cc4C3)c3cc(OC)cc(OC)c3n2)cc1`: the outcome was inactive.

As for `CCCOc1ccc(-c2cc(OCCN3CCc4cc(OC)c(OC)cc4C3)c3c(OC)cc(OC)cc3n2)cc1`, the result was inactive.

Another data set concerns the target T1, Quinolone resistance protein NorA (Staphylococcus aureus). The experiment in a line: Inhibition of NorA in Staphylococcus aureus SA-K2378 assessed as synergistic potentiation of ciprofloxacin-induced antimicrobial activity at 0.78 ug/ml by microdilution method based Checkerboard assay.
Details: not given
Regarding `CCCOc1ccc(-c2cc(OCCN3CCc4cc(OC)c(OC)cc4C3)c3cc(OC)cc(OC)c3n2)cc1`, the fold change (FC) is 8.

The subject of another data set is Staphylococcus aureus. The experiment in a line: Antimicrobial activity against Staphylococcus aureus ATCC 25923 by microdilution method. The data set is classed as organism-based. The note with it: in vivo. In a few lines: (§3)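 Broth microdilution MIC per CLSI guidelines. ATCC 25923 is norA wild-type. SA-1199B overexpresses norA and carries an A116E GrlA substitution.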
`CCCOc1ccc(-c2cc(OCCN3CCc4cc(OC)c(OC)cc4C3)c3ccc(OC)cc3n2)cc1` showed an MIC above 100 µg/mL.

Regarding `CCCOc1ccc(-c2cc(OCCN3CCc4cc(OC)c(OC)cc4C3)c3cc(OC)cc(OC)c3n2)cc1`, the MIC was found to be 25 µg/mL (≈ 44.7 µM).

Consider `CCCOc1ccc(-c2cc(OCCN3CCc4cc(OC)c(OC)cc4C3)c3c(OC)cc(OC)cc3n2)cc1`, for which the MIC came to 100 µg/mL (≈ 179 µM).

The test system of another data set is Staphylococcus aureus. The experiment in a line: Antimicrobial activity against Staphylococcus aureus SA-1199B expressing wild type norA by microdilution method. It is filed as organism-based. The note with it: in vivo. Summed up: as §3
`CCCOc1ccc(-c2cc(OCCN3CCc4cc(OC)c(OC)cc4C3)c3ccc(OC)cc3n2)cc1` showed an MIC above 100 µg/mL.

`CCCOc1ccc(-c2cc(OCCN3CCc4cc(OC)c(OC)cc4C3)c3cc(OC)cc(OC)c3n2)cc1`: the MIC was found to be 25 µg/mL (≈ 44.7 µM).

`CCCOc1ccc(-c2cc(OCCN3CCc4cc(OC)c(OC)cc4C3)c3c(OC)cc(OC)cc3n2)cc1` had an MIC of 100 µg/mL (≈ 179 µM).

Another data set has as its system Staphylococcus aureus. The experiment in a line: Antimicrobial activity against NorA deficient Staphylococcus aureus SA-K1902 by microdilution method. The data set is classed as organism-based. To be noted: in vivo. Summed up: as §2
Take `CCCOc1ccc(-c2cc(OCCN3CCc4cc(OC)c(OC)cc4C3)c3cc(OC)cc(OC)c3n2)cc1`: the MIC came to 25 µg/mL (≈ 44.7 µM).
